Laboratory results reported in ChEMBL document CHEMBL4196176, “Structure-Based Design of MptpB Inhibitors That Reduce Multidrug-Resistant Mycobacterium tuberculosis Survival and Infection Burden in Vivo” (J Med Chem, 2018).
Calls of active or inactive are those of the source. No cut-off for these calls is given here.

Tests used:
[1] = molecular target: T1, Phosphotyrosine protein phosphatase (Mycobacterium tuberculosis, UniProt A0A045ISB3); experiment: Inhibition of Mycobacterium tuberculosis H37Rv His-tagged ptpB expressed in Escherichia coli BL21(DE3) using pNPP as substrate preincubated for 15 mins followed by substrate addition and measured after 15 mins
T1 sequence (A0A045ISB3 whole entry): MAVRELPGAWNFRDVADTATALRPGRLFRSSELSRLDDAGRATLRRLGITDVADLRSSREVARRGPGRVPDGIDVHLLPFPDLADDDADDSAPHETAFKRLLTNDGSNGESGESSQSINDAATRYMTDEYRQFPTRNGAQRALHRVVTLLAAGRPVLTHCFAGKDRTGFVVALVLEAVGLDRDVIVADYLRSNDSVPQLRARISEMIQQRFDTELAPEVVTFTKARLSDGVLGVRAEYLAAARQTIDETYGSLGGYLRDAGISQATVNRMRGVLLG

[2] = system: Cavia porcellus; experiment: Cmax in Dunkin Hartley guinea pig at 5 mg/kg, po after 0.25 hrs post dose; format: ADME, organism-based; design: dose 5 mg/kg, route oral; details: in vivo, BLD = below limit of detection
[3] = system: Cavia porcellus; experiment: Half life in Dunkin Hartley guinea pig at 5 mg/kg, po; format: ADME, organism-based; details: in vivo, BLD = below limit of detection
[4] = Inhibition of Mycobacterium tuberculosis H37Rv His-tagged ptpA expressed in Escherichia coli BL21(DE3) using pNPP as substrate preincubated for 15 mins followed by substrate addition and measured after 15 mins
Summary of the method: (§1)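 His-tagged MptpA/MptpB expressed in E. coli BL21(DE3); VHR and hPTP1B purified as GST fusions with the tag cleaved. 0.5 μg protein in Tris/BisTris/acetate buffer (pH 7 MptpB, 6.5 MptpA, 6 hPTP1B, 5 VHR) with compound at 0–250 μM, 15 min at room temperature. pNPP added to 0.35 mM for 15 min, quenched with NaOH, read at 405 nm against a pNP curve. No-enzyme blanks.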

[5] = system: Cavia porcellus; experiment: Cmax in Dunkin Hartley guinea pig at 2.5 mg/kg, ip after 0.5 hrs post dose; format: ADME, organism-based; design: dose 2.5 mg/kg, route intraperitoneal; details: in vivo
[6] = molecular target: Dual specificity protein phosphatase 3 (Homo sapiens, UniProt P51452); experiment: Inhibition of human VHR using pNPP as substrate preincubated for 15 mins followed by substrate addition and measured after 15 mins; summary of the method: as §1
[7] = system: Cavia porcellus; experiment: Oral bioavailability in Dunkin Hartley guinea pig at 5 mg/kg; format: ADME, organism-based; details: in vivo
[8] = molecular target: T2, Tyrosine-protein phosphatase non-receptor type 1 (Homo sapiens, UniProt P18031); experiment: Inhibition of human PTP1B using pNPP as substrate preincubated for 15 mins followed by substrate addition and measured after 15 mins
T2 sequence (P18031 whole entry): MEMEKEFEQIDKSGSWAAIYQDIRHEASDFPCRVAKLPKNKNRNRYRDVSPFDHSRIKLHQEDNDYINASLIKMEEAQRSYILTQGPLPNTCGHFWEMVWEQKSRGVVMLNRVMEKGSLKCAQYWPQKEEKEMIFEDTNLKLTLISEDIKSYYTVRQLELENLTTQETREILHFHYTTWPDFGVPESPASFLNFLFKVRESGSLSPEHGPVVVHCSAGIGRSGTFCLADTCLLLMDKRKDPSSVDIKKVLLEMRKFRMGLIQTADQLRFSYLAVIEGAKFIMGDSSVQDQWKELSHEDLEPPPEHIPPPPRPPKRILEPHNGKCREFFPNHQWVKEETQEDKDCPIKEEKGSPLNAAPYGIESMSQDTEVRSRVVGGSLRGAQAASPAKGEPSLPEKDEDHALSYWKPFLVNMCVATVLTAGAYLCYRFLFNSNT

[9] = system: Cavia porcellus; experiment: AUCinfinity in Dunkin Hartley guinea pig at 2.5 mg/kg, ip; format: ADME, organism-based; design: dose 2.5 mg/kg, time infinity, route intraperitoneal; details: in vivo
[10] = system: Cavia porcellus; experiment: AUCinfinity in Dunkin Hartley guinea pig at 5 mg/kg, po; format: ADME, organism-based; design: dose 5 mg/kg, time infinity, route oral; details: in vivo, BLD = below limit of detection
[11] = system: Cavia porcellus; experiment: Half life in Dunkin Hartley guinea pig at 2.5 mg/kg, ip; format: ADME, organism-based; details: in vivo
[12] = system: Mycobacterium tuberculosis; experiment: (§2) Antimycobacterial activity against Mycobacterium tuberculosis H37Rv infected in chronic TB infection induced Hartley Duncan guinea pig model assessed as reduction of granulomatous infiltration in spleen at 100 mg/kg/day, po administered at 24 hrs post infection measured after 56 days post infection by hematoxylin and eosin staining-based assay; format: functional, organism-based
Summary of the method: (§3)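 Chronic aerosol model (63 CFU; oral 100 mg/kg daily for 4 weeks from day 28). Lungs and spleens inspected at 56 days post infection. Tissue fixed in formalin, paraffin-embedded, cut at about 5 μm and stained with hematoxylin and eosin; lesions and granulomas compared with vehicle.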

[13] = system: Cavia porcellus; experiment: AUCinfinity in Dunkin Hartley guinea pig at 4 mg/kg, ip; format: ADME, organism-based; design: dose 4 mg/kg, route intraperitoneal, time infinity; details: in vivo
[14] = system: Cavia porcellus; experiment: Cmax in Dunkin Hartley guinea pig at 4 mg/kg, ip after 0.5 hrs post dose; format: ADME, organism-based; design: dose 4 mg/kg, route intraperitoneal; details: in vivo
[15] = molecular target: T3, Phosphotyrosine protein phosphatase (Mycobacterium tuberculosis) (UniProt A0A045ISB3); experiment: Inhibition of RFP expressing Mycobacterium tuberculosis H37Rv ATCC 35837 ptpB infected in mouse RAW264.7 cells assessed as prolongation association of PI3P to FYVE2X-FGFP on bacterial phagosome at 80 uM by live-cell imaging method; format: cell-based
T3 sequence (whole entry): T1 sequence (A0A045ISB3 whole entry)
Summary of the method: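 RAW264.7 cells transfected with EGFP-2xFYVE plasmid using JetPEI. Next day infected with RFP-M. tuberculosis H37Rv at MOI 5:1, with compound at 80 μM added together with the bacteria. Imaged live immediately, every 30 s, to follow PI3P on phagosomes.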

[16] = system: Cavia porcellus; experiment: Cmax in Dunkin Hartley guinea pig at 8 mg/kg, po after 0.25 hrs post dose; format: ADME, organism-based; design: dose 8 mg/kg, route oral; details: in vivo
[17] = system: Mycobacterium tuberculosis; experiment: Antibacterial activity against Mycobacterium tuberculosis H37Rv infected in chronic TB infection induced Hartley Duncan guinea pig model assessed as log reduction in bacterial burden in lungs at 100 mg/kg/day, po administered at 24 hrs post infection measured after 4 weeks post infection; format: functional
Summary of the method: (§4)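 Guinea pigs infected by aerosol with 63 CFU M. tuberculosis, 5 per group, and left untreated for 28 days; baseline lung and spleen burden taken at day 28. Compound (100 mg/kg) or vehicle then given orally daily for 4 weeks. Lung and spleen CFU compared with vehicle.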

[18] = Plasma concentration in Hartley Duncan guinea pig at 100 mg/kg, po measured at 24 hrs; format: ADME, organism-based, Cavia porcellus
Summary of the method: (§5)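 Guinea pigs (n = 5) given 100 mg/kg orally once daily for 7 days. Plasma and lung drug levels measured at 2 h and at 24 h after the last dose, as peak and trough.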

[19] = system: Cavia porcellus; experiment: Oral bioavailability in Dunkin Hartley guinea pig at 8 mg/kg; format: ADME, organism-based; details: in vivo
[20] = system: Mycobacterium tuberculosis; experiment: as §2, with “reduction” for “reduction of granulomatous infiltration”, “necrotic lesions in lungs” for “spleen”; format: functional, organism-based; summary of the method: as §3
[21] = system: Cavia porcellus; experiment: Half life in Dunkin Hartley guinea pig at 8 mg/kg, po; format: ADME, organism-based; details: in vivo
[22] = Permeability of the compound at 200 uM after 5 hrs by PAMPA assay; format: ADME; details: read-out: permeability
[23] = system: Cavia porcellus; experiment: Half life in Dunkin Hartley guinea pig at 4 mg/kg, ip; format: ADME, organism-based; details: in vivo
[24] = molecular target: T3, Phosphotyrosine protein phosphatase (Mycobacterium tuberculosis); experiment: Inhibition of Mycobacterium tuberculosis H37Rv ATCC 35837 ptpB infected in human THP1 cells assessed as reduction in intracellular bacterial burden at 20 to 100 uM after 72 hrs post infection relative to DMSO-treated control; format: cell-based
Summary of the method: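 PMA-differentiated THP1 cells (1 × 10^6/well) in RPMI with 10% FBS. Inhibitor (0, 20 or 80 μM in DMSO) added, then infected with thawed M. tuberculosis at MOI 1:1 for 3 h and washed 4 times. Medium and inhibitor renewed at 24 h. Cells lysed in 0.05% SDS at 72 h; CFU plated in duplicate and counted after 3 weeks. Triplicate.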

[25] = system: Mycobacterium tuberculosis; experiment: as §2, with “in necrotic lesions” for “of granulomatous infiltration”; format: functional, organism-based; summary of the method: as §3
[26] = Kinetic solubility of the compound after 90 mins; format: physicochemical; details: 1.5 h
[27] = system: Cavia porcellus; experiment: Toxicity in Hartley Duncan guinea pig assessed as body weight increase at 50 to 100 mg/kg/day, po administered for 7 days; format: organism-based; details: in vivo, 168 h
Summary of the method: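 Male Hartley guinea pigs (n = 5) given the compound orally once daily for 7 days at 50 or 100 mg kg–1, as a pre-infection tolerability study. Animals were monitored for adverse drug effects and body-weight change. Plasma and lung drug levels were taken at 2 and 24 h after the last dose.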

[28] = system: Mycobacterium tuberculosis; experiment: Antibacterial activity against Mycobacterium tuberculosis H37Rv infected in acute TB infection induced Hartley Duncan guinea pig model assessed as log reduction in bacterial burden in lungs at 100 mg/kg/day, po administered at 24 hrs post infection measured after 4 weeks post infection; format: functional
Summary of the method: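 Guinea pigs infected by aerosol with 96 CFU M. tuberculosis H37Rv, 4 per group. Compound (100 mg/kg) or vehicle given orally daily for 4 weeks from 24 h post infection. Lung bacterial burden measured relative to vehicle.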

[29] = system: Mycobacterium tuberculosis; experiment: Antibacterial activity against Mycobacterium tuberculosis H37Rv infected in chronic TB infection induced Hartley Duncan guinea pig model assessed as log reduction in bacterial burden in spleen at 100 mg/kg/day, po administered at 24 hrs post infection measured after 4 weeks post infection; format: functional; summary of the method: as §4
[30] = Plasma concentration in Hartley Duncan guinea pig at 100 mg/kg, po measured at 2 hrs; format: ADME, organism-based, Cavia porcellus; summary of the method: as §5
[31] = system: Mycobacterium tuberculosis; experiment: as §2, with “lungs” for “spleen”; format: functional, organism-based; summary of the method: as §3
[32] = Drug uptake in Hartley Duncan guinea pig lungs at 100 mg/kg, po measured at 2 hrs; format: ADME, organism-based, Cavia porcellus; details: lung, read-out: Drug uptake; summary of the method: as §5
[33] = system: Cavia porcellus; experiment: AUCinfinity in Dunkin Hartley guinea pig at 8 mg/kg, po; format: ADME, organism-based; design: dose 8 mg/kg, route oral, time infinity; details: in vivo
[34] = Selectivity ratio of IC50 for human PTP1B to IC50 for Mycobacterium tuberculosis H37Rv His-tagged ptpB
[35] = system: J774.A1; experiment: Cytotoxicity against mouse J774A.1 cells assessed as reduction in cell viability at 50 to 150 uM after 24 hrs by MTT assay; format: cell-based; details: j774.a1, 24 h
Summary of the method: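 MTT viability assay in J774A.1 cells seeded at 6 × 10^3/well and adhered overnight. Inhibitor in DMSO or DMSO only added for 24 h. MTT (5 mg/mL in PBS) added for 4 h, formazan dissolved in DMSO with Sorensen's glycine buffer, absorbance read at 570 nm.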

Sequence of Dual specificity protein phosphatase 3 (P51452 whole entry): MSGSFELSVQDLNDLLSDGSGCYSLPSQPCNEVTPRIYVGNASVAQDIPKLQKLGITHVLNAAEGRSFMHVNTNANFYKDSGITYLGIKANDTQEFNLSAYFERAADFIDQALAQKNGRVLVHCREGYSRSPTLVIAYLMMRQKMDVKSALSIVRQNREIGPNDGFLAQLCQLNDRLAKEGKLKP

O=C(O)c1noc(-c2ccccc2)c1-c1cccc(O)c1
IC50 [1]: 85 µM

Cc1cc(-c2cccc(-c3c(C(=O)O)noc3-c3ccccc3)c2)cc(C)c1O
Cmax [2]: Bld | t1/2 [3]: Bld | IC50 [4]: 36 µM | Cmax [5]: 197 ng/mL | IC50 [6]: 23.2 µM | F [7]: < 2.5% | IC50 [8]: > 100 µM | AUC [9]: 399 ng·h/mL | AUC [10]: Bld | t1/2 [11]: 1.4 h

Cc1onc(C(=O)O)c1-c1cccc(-c2cc(Cl)c(O)c(Cl)c2)c1
Activity [12]: Active | AUC [13]: 71854 ng·h/mL | Cmax [14]: 31519 ng/mL | TIME [15]: < 0.2 h | Cmax [16]: 111099 ng/mL | Activity [17]: 1 deltalog10CFU | concentration at 24 h [18]: 35 ng/mL | F [19]: 156% | Activity [20]: Active | t1/2 [21]: 5.1 h | Papp at 5 h, 200 µM [22]: 7.81 ×10⁻⁶ cm/s | t1/2 [23]: 1.4 h | inhibition [24]: < 63% | Activity [25]: Active | Kinetic_solubility [26]: 200 µM | Activity [27]: > 5% | Activity [28]: 0.9 deltalog10CFU | Activity [29]: 1 deltalog10CFU | concentration at 2 h [30]: 1750 ng/mL | Activity [31]: Active | concentration at 2 h [32]: 623 ng/g | AUC [33]: 230407 ng·h/mL

O=C(O)c1noc(-c2ccccc2)c1-c1cccc(-c2cccc(O)c2)c1
IC50 [4]: 95 µM | IC50 [6]: 59 µM | IC50 [8]: > 100 µM

COc1cccc(-c2c(C(=O)O)noc2-c2ccccc2)c1
IC50 [1]: 38 µM

O=C(O)c1noc(-c2ccccc2)c1-c1ccccc1
Ratio IC50 [34]: 5.9 | IC50 [1]: 17 µM | IC50 [8]: 100 µM

O=C(O)c1noc(-c2ccccc2)c1-c1cccc(-c2ccc(O)cc2)c1
IC50 [4]: 74 µM | Activity [35]: Non-Toxic | IC50 [6]: 54 µM | IC50 [1]: 2.8 µM | IC50 [8]: > 100 µM
